Data set [1] can be described thus: Cytotoxicity against mouse BMDM after 96 hrs by MTT assay. In short, it runs like this:
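Host-cell MTT test on mouse bone-marrow-derived macrophages (L-929 conditioned medium): 5000 cells/well were exposed to 100, 200 and 300 μM. MTT was added, cells were lysed with acidic isopropanol and read at 570 nm.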
In general terms: Formazan colour is commonly taken as a measure of viable cells.

In data set [2] the test system is Leishmania braziliensis. The data set is described as follows: Antileishmanial activity against promastigotes of Leishmania (V.) braziliensis MHOM/CO/87/UA301 after 96 hrs by MTT assay. The note with it: MHOM/CO/87/UA301, 96 h. It counts as functional, organism-based.
In data set [3] the test system is Leishmania braziliensis. The data set is described as follows: Induction of acidocalcisomes alkalinization in Leishmania (V.) braziliensis MHOM/CO/87/UA301 at 1 uM up to 1400 seconds using acridine orange staining. Format: functional, organism-based.
Data set [4] concerns Leishmania braziliensis. The data set is described as follows: Induction of acidocalcisomes alkalinization in Leishmania (V.) braziliensis MHOM/CO/87/UA301 at 6 uM up to 1200 seconds using acridine orange staining. Format: functional, organism-based. The procedure, abridged:
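Promastigotes (10⁹ cells/mL), washed twice in KCl/Tris buffer, were loaded with 2 μM acridine orange for 5 min at 29 °C. Fluorescence (ex 488, em 530 nm) was recorded in a stirred cuvette at 29 °C.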

The test system of data set [5] is Leishmania braziliensis. The data set is described as follows: Reduction of mitochondrial membrane potential in Leishmania (V.) braziliensis MHOM/CO/87/UA301 assessed as increase in fluorescence at 6 uM up to 1400 seconds using rhodamine 123 by spectrofluorimeter analysis. It counts as functional, organism-based. In short, it runs like this: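 Fluorescence (ex 488, em 530 nm) was followed in a spectrofluorimeter at 29 °C under continuous agitation. FCCP served as protonophore comparator.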

Data set [6] in a line: Cytotoxicity against mouse BMDM at 20 to 100 uM after 96 hrs by MTT assay.
The test system of data set [7] is Leishmania braziliensis. The data set is described as follows: Antileishmanial activity against amastigotes of Leishmania (V.) braziliensis MHOM/CO/87/UA301 infected in BMDM assessed as reduction of intracellular amastigotes after 96 hrs by Giemsa staining. It counts as functional, organism-based. The note with it: MHOM/CO/87/UA301, BMDM. The procedure, abridged:
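Mouse bone-marrow macrophages, differentiated in L-929 conditioned medium, were mixed 1:10 with promastigotes in DMEM + 10% FBS. Co-cultures sat on glass coverslips for 18 h at 37 °C, 5% CO2. Medium was then replaced with compound-containing medium for 96 h. Cells were Giemsa-stained and counted. EC50 was based on the number of amastigotes per macrophage; triplicate.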

In data set [8] the test system is Leishmania braziliensis. The data set is described as follows: Effect on sterol biosynthesis in Leishmania (V.) braziliensis MHOM/CO/87/UA301 assessed as endogenous squalene level at 6 uM (reference value: 22.7 +/- 0.12%).
Data set [9] relates to Leishmania braziliensis. The data set is described as follows: Effect on sterol biosynthesis in Leishmania (V.) braziliensis MHOM/CO/87/UA301 assessed as exogenous cholesterol level at 6 uM (reference value: 13.6 +/- 0.51%).
Data set [10] has as its system Leishmania braziliensis. The data set can be described thus: Effect on sterol biosynthesis in Leishmania (V.) braziliensis MHOM/CO/87/UA301 assessed as endogenous 14-desmethyl 5-dehydroepisterol level at 6 uM (reference value: 63.7 +/- 1.02%).

Calls of active or inactive are those of the source. The rule behind the calls is not given here. Some results are limits rather than exact numbers.

Turning to `CCN(CC)CCCCCCNc1cc(OC)cc2c(C)ccnc12` [SITAMAQUINE], the half-maximal inhibitory concentration (IC50) was no more than 100 µM in data set [1] and no more than 50 µM in the data set on Leishmania braziliensis [2].

In the data set with Leishmania braziliensis [2], `Cc1cc(C)c2ccc(-c3ccc4c(c3)OCO4)nc2c1` returned an IC50 of no less than 50 µM.

With `CCc1ccc2nc(-c3ccc4c(c3)OCO4)ccc2c1`, the IC50 in the data set on Leishmania braziliensis [2] was no less than 50 µM.

Consider `CO[C@@H]1C[C@@H](C[C@H]2CC[C@H](C)[C@H]([C@@H](C)C(=O)O)O2)O[C@]2(O[C@](C)([C@H]3CC[C@@](C)([C@@H]4O[C@@H]([C@H]5O[C@@](O)(CO)[C@H](C)C[C@@H]5C)C[C@@H]4C)O3)C[C@H]2C)[C@@H]1C`, for which, in the data set on Leishmania braziliensis [3], the result was Active.

`Cc1cc(C)c2ccc(-c3ccccc3)nc2c1`: the IC50 was no more than 100 µM in [1] and no more than 50 µM in the data set with Leishmania braziliensis [2].

As for `CCCCCCCCCCCCCCCCOP(=O)([O-])OCC[N+](C)(C)C` [MILTEFOSINE], the IC50 in data set [1] is no less than 200 µM; with Leishmania braziliensis [2] it was no more than 50 µM.

Regarding `COc1ccc2nc(-c3ccc4c(c3)OCO4)ccc2c1`, the IC50 in the data set with Leishmania braziliensis [2] was no less than 50 µM.

In turn, `c1ccc2nc(-c3ccc4c(c3)OCO4)ccc2c1` gave an IC50 in the data set with Leishmania braziliensis [2] of no less than 50 µM.

In the case of `CCc1ccc2nc(-c3ccccc3)ccc2c1`, the IC50 in data set [1] was no less than 200 µM; in the data set with Leishmania braziliensis [2], no more than 50 µM. Further, the outcome in the data set with Leishmania braziliensis [4] and with Leishmania braziliensis [5] was Active. Further, the Activity result in data set [6] is given as “Non-toxic”. In the data set with Leishmania braziliensis [7], the EC50 was 20 µM. Further, the results for the mass % of sterol at 6 µM with Leishmania braziliensis [8], with Leishmania braziliensis [9] and with Leishmania braziliensis [10] were 64.3%, 12.3% and 23.4%, respectively.

The compound `Cc1ccc2nc(-c3ccc4c(c3)OCO4)ccc2c1` showed an IC50 in the data set with Leishmania braziliensis [2] of no less than 50 µM.

The IC50 is the concentration that inhibits the measured activity by half. Higher therefore signals weaker potency. As usually defined, the EC50 is the concentration that produces a half-maximal response.

Source of the values: ChEMBL document CHEMBL2396613, “Anti-leishmanial evaluation of C2-aryl quinolines: mechanistic insight on bioenergetics and sterol biosynthetic pathway of Leishmania braziliensis” (Bioorg Med Chem, 2013).
